In ChEMBL document CHEMBL5137084 (J Med Chem, 2022):
Active and inactive are the calls of the source. No cut-off for these calls is given here.

Tests used:
[1] = Prodrug conversion in carboxylesterase 1 knockout C57BL/6 mouse brain assessed as Cmax of 2,6-Dimethoxy-4-(4-phenyl-5-thiophen-2-yl-1H-imidazol-2-yl)phenol at 16.62 mg/kg, po administered as single dose measured upto 8 hrs by LC-MS/MS analysis; assay type: ADME, organism-based; set-up: dose 16.62 mg/kg, time < 8 hrs, route po; details: in vivo
[2] = Stability in carboxylesterase 1 knockout C57BL/6 mouse brain assessed as intact compound level at 16.62 mg/kg, po administered as single dose measured upto 8 hrs by LC-MS/MS analysis; assay type: ADME, organism-based; details: read-out: Stability
[3] = Half life in carboxylesterase 1 knockout C57BL/6 mouse plasma at 16.62 mg/kg, po administered as single dose measured upto 8 hrs by LC-MS/MS analysis; assay type: ADME, organism-based
[4] = Protein binding in mouse plasma assessed as free fraction at 3 to 10 mg/kg, po by ultrafiltration assay; assay type: ADME, organism-based; details: dose 3-10 mg/kg
[5] = Prodrug conversion in carboxylesterase 1 knockout C57BL/6 mouse brain assessed as AUC of 2,6-Dimethoxy-4-(4-phenyl-5-thiophen-2-yl-1H-imidazol-2-yl)phenol at 16.62 mg/kg, po administered as single dose measured upto 8 hrs by LC-MS/MS analysis; assay type: ADME, organism-based; set-up: dose 16.62 mg/kg, time < 8 hrs, route po; details: in vivo
[6] = Prodrug conversion in carboxylesterase 1 knockout C57BL/6 mouse brain assessed as increase in 2,6-Dimethoxy-4-(4-phenyl-5-thiophen-2-yl-1H-imidazol-2-yl)phenol release at 16.62 mg/kg, po administered as single dose measured after 2 hrs by LC-MS/MS analysis; assay type: ADME, organism-based; details: in vivo
Mus musculus = test: Antiinflammatory activity against GFAP-EGFP transgenic mouse model assessed as as inhibition of GFP-labeled extracellular vesicle release at 3 to 10 mg/kg, po pretreated with compound for 30 mins followed by IL-1beta injection measured after 4 hrs; assay type: functional, organism-based; details: dose 3-10 mg/kg
Outline: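 Euthanized 4 h later. Platelet-free plasma was prepared and GFP+ EVs were captured on anti-GFP antibody-coupled magnetic beads and counted by particle tracking, blinded. Mean ± SEM, one-way ANOVA with Tukey.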

[7] = Metabolic stability of the compound in carboxylesterase 1 knockout mouse plasma assessed as parent compound remaining at 10 uM measured after 1 hr in by UPLC analysis; assay type: ADME, cell-free
Outline: (§1)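 Plasma, or liver or brain homogenised 10-fold in 0.1 M potassium phosphate buffer, from CES1−/− mice. Spiked with 10 μM prodrug (final) and shaken at 37 °C for 1 h, in triplicate. Samples at 0 and 1 h were quenched with three volumes of acetonitrile containing losartan. Intact prodrug was measured by UHPLC-orbitrap MS and expressed as % remaining, mean ± SE.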

[8] = Prodrug conversion in carboxylesterase 1 knockout C57BL/6 mouse plasma assessed as AUC of 2,6-Dimethoxy-4-(4-phenyl-5-thiophen-2-yl-1H-imidazol-2-yl)phenol at 16.62 mg/kg, po administered as single dose measured upto 8 hrs by LC-MS/MS analysis; assay type: ADME, organism-based; set-up: time < 8 hrs, dose 16.62 mg/kg, route po; details: in vivo
[9] = Metabolic stability of the compound in carboxylesterase 1 knockout mouse brain assessed as parent compound remaining at 10 uM measured after 1 hr in by UPLC analysis; assay type: ADME, tissue-based; outline: as §1
[10] = Ratio of prodrug conversion in carboxylesterase 1 knockout C57BL/6 mouse brain to plasma assessed as 2,6-Dimethoxy-4-(4-phenyl-5-thiophen-2-yl-1H-imidazol-2-yl)phenol release at 16.62 mg/kg, po administered as single dose measured after 2 hrs by LC-MS/MS analysis; assay type: ADME, organism-based
[11] = Metabolic stability of the compound in carboxylesterase 1 knockout mouse liver assessed as parent compound remaining at 10 uM measured after 1 hr in by UPLC analysis; assay type: ADME, tissue-based; outline: as §1
[12] = Tmax in carboxylesterase 1 knockout C57BL/6 mouse plasma at 16.62 mg/kg, po administered as single dose measured upto 8 hrs by LC-MS/MS analysis; assay type: ADME, organism-based
[13] = Tmax in carboxylesterase 1 knockout C57BL/6 mouse brain at 16.62 mg/kg, po administered as single dose measured upto 8 hrs by LC-MS/MS analysis; assay type: ADME, organism-based
[14] = Prodrug conversion in carboxylesterase 1 knockout C57BL/6 mouse plasma assessed as Cmax of 2,6-Dimethoxy-4-(4-phenyl-5-thiophen-2-yl-1H-imidazol-2-yl)phenol at 16.62 mg/kg, po administered as single dose measured upto 8 hrs by LC-MS/MS analysis; assay type: ADME, organism-based; set-up: time < 8 hrs, dose 16.62 mg/kg, route po; details: in vivo
[15] = Half life in carboxylesterase 1 knockout C57BL/6 mouse brain at 16.62 mg/kg, po administered as single dose measured upto 8 hrs by LC-MS/MS analysis; assay type: ADME, organism-based
[16] = Stability in carboxylesterase 1 knockout C57BL/6 mouse plasma assessed as intact compound level at 16.62 mg/kg, po administered as single dose measured upto 8 hrs by LC-MS/MS analysis; assay type: ADME, organism-based; details: read-out: Stability
[17] = Prodrug conversion in carboxylesterase 1 knockout C57BL/6 mouse plasma assessed as increase in 2,6-Dimethoxy-4-(4-phenyl-5-thiophen-2-yl-1H-imidazol-2-yl)phenol release at 16.62 mg/kg, po administered as single dose measured after 2 hrs by LC-MS/MS analysis; assay type: ADME, organism-based; details: in vivo

Work on `CCC1CC(N2CCCCC2)CC(CC)N1C(=O)Oc1c(OC)cc(-c2nc(-c3ccccc3)c(-c3cccs3)[nH]2)cc1OC` (stereo not drawn) yielded a Cmax [1] of 69 pmol·h/g, a concentration at 8 h [2] of 35.2 nM and a half-life [3] of 2.7 h. It also gave a fraction unbound [4] of 0.9, an AUC [5] of 247 pmol·h/g and a Drug metabolism [6] of 61.5 nM. The Activity (Mus musculus) was “Active”, the Stability [7] was 92% and the AUC [8] was 1047 pmol·h/g. The Stability [9] was 100%, the BPR [10] was 0.24 and the Stability [11] was 100%. The Tmax [12] was 2 h, the Tmax [13] was 2 h and the Cmax [14] was 190 pmol·h/g. It also gave a half-life [15] of 1.8 h, a concentration at 8 h [16] of 283 nM and a Drug metabolism [17] of 189.3 nM.
